Active and inactive are the calls of the source. No cut-off for these calls is given here.
Assays:
Plasmodium falciparum [1] = assay: Antimalarial activity against Plasmodium falciparum 3D7 infected in human erythrocytes after 96 hrs in presence of 1 uM pantothenate by SYBR green fluorescence-based method; type: functional, organism-based; details: 3D7, 96 h
How it was run: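 Blood-stage parasites cultured 96 h in medium with 1 μM pantothenate across a range of compound concentrations; IC50 is the concentration giving 50% inhibition of proliferation. Each experiment run in triplicate, 2–7 independent experiments; mean ± range/2 (n = 2) or SEM (n = 3–7).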

[2] = Cytotoxicity against human WI38 cells assessed as inhibition of cell proliferation at 100 uM after 48 hrs by CellTiter-Glo assay relative to control; type: cell-based, WI-38
How it was run: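 WI-38 proliferation measured over 48 h with compound at 100 μM; percent inhibition reported.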

[3] = target: T1, Pantothenate kinase, putative (Plasmodium falciparum (isolate 3D7)) (UniProt Q8ILP4); assay: Inhibition of pantothenate kinase in Plasmodium falciparum 3D7 trophozoites at 100 uM using [14C]pantothenate as substrate after 15 to 60 mins by TopCount scintillation counting method relative to control
T1 sequence (whole entry): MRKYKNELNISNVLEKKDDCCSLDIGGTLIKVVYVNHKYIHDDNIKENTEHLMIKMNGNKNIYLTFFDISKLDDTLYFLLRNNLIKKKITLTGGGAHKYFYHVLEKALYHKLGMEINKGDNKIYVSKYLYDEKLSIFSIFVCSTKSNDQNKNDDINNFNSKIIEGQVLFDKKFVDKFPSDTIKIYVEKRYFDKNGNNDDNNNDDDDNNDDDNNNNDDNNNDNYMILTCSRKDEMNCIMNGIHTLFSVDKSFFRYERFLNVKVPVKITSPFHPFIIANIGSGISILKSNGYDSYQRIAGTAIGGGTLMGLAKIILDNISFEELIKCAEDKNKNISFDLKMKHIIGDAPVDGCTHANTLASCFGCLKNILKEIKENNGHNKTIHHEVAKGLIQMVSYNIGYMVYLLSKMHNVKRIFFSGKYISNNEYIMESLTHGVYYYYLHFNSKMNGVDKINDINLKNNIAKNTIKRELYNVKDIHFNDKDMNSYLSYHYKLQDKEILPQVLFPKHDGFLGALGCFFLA
How it was run: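 [14C]Pantothenate phosphorylation by PanK in P. falciparum lysate with compound at 100 μM. Pantothenate was 1.8 μM for R-compounds and 1 μM for S-compounds. Incubation period was pre-set within the linear range; percent inhibition versus DMSO-only controls. 3–8 experiments in duplicate, SEM.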

[4] = Cytotoxicity against HEK293 cells assessed as inhibition of cell proliferation at 100 uM after 96 hrs by CellTiter-Glo assay relative to control; type: cell-based; details: human
How it was run: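 HEK-293 proliferation measured over 96 h with compound at 100 μM; percent inhibition reported.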

Plasmodium falciparum [5] = assay: Ratio of IC50 for Plasmodium falciparum 3D7 infected in human erythrocytes in presence of 100 uM pantothenate to IC50 for Plasmodium falciparum 3D7 infected in human erythrocytes in presence of 1 uM pantothenate; type: functional
How it was run: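 Paired 96 h proliferation assays with parasites in medium containing 100 μM versus 1 μM pantothenate. Fold-increase = IC50 at 100 μM pantothenate divided by IC50 at 1 μM. Two independent experiments in triplicate; error is range/2.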

[6] = Selectivity index, ratio of cytotoxic concentration for HEK293 cells to IC50 for Plasmodium falciparum 3D7 infected in human erythrocytes in presence of 1 uM pantothenate; type: toxicity, cell-based; details: read-out: Selectivity Index
[7] = Selectivity index, ratio of cytotoxic concentration for human WI38 cells to IC50 for Plasmodium falciparum 3D7 infected in human erythrocytes in presence of 1 uM pantothenate; type: toxicity, cell-based; details: read-out: Selectivity Index
[8] = target: T1, Pantothenate kinase, putative (Plasmodium falciparum (isolate 3D7)); assay: Inhibition of pantothenate kinase in Plasmodium falciparum 3D7 trophozoites at 1 to 100 uM using [14C]pantothenate as substrate after 15 mins by TopCount scintillation counting method
How it was run: (§1)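 PanK activity in P. falciparum lysate with 1.8 μM [14C]pantothenate and increasing compound concentrations, 15 min incubation within the linear range. Percent inhibition from [14C]pantothenate phosphorylated versus no compound. 2–5 experiments in duplicate; mean ± range/2 or SEM.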

[9] = Cysteine reactivity at pH 7.4 after 2 hrs by 1H NMR analysis; type: physicochemical; details: pH 7.4, 2 h
How it was run: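 Compound mixed with glutathione or L-cysteine at pH 7.4 and monitored by NMR for 2 h. The first spectrum was acquired 15 min after mixing. N-ethylmaleimide served as a reactive Michael acceptor reference.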

[10] = target: T2, Pantothenate kinase, putative (Plasmodium falciparum (isolate 3D7), UniProt Q8ILP4); assay: Inhibition of pantothenate kinase in Plasmodium falciparum 3D7 trophozoites using [14C]pantothenate as substrate after 15 mins by TopCount scintillation counting method; how it was run: as §1
T2 sequence (Q8ILP4 whole entry): T1 sequence (whole entry)

[11] = Drug metabolism in human erythrocytes infected with Plasmodium falciparum 3D7 trophozoites assessed as esterase-mediated compound hydrolysis at 1 mM after 3 hrs by 1H-13C-HSQC NMR analysis; type: ADME, cell-based; details: 1000 µM
How it was run: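 Infected erythrocytes (>95% parasitemia) incubated 3 h with 13C3-labelled or unlabelled compound. Metabolites were extracted from about 2 × 10^8 parasites and analysed by 1H-13C HSQC in D2O with 200 μM TSP as shift reference. Two independent experiments.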

CC(C)(CO)[C@H](O)C(=O)N/C=C/C(=O)O
IC50 (Plasmodium falciparum [1]): > 100 µM | inhibition at 48 h, 100 µM [2]: 17% | inhibition [3]: < 25% | inhibition at 96 h, 100 µM [4]: -10%

CC(C)(C)OC(=O)/C=C/NC(=O)[C@H](O)C(C)(C)CO
IC50 (Plasmodium falciparum [1]): 42 µM | Ratio IC50 (Plasmodium falciparum [5]): 3.1 | selectivity ratio [6]: > 2 | inhibition at 48 h, 100 µM [2]: 0% | selectivity ratio [7]: > 2 | inhibition [3]: > 90% | inhibition at 96 h, 100 µM [4]: -1% | inhibition [8]: Active

COC(=O)/C=C/NC(=O)[C@H](O)C(C)(C)CO
IC50 (Plasmodium falciparum [1]): > 200 µM | inhibition at 48 h, 100 µM [2]: 4% | inhibition [3]: > 90% | inhibition at 96 h, 100 µM [4]: 0% | inhibition [8]: Active

COC(=O)/C=C\NC(=O)[C@H](O)C(C)(C)CO
IC50 (Plasmodium falciparum [1]): > 200 µM | inhibition [3]: < 25%

CCOC(=O)/C=C\NC(=O)[C@@H](O)C(C)(C)CO
IC50 (Plasmodium falciparum [1]): > 100 µM | inhibition at 48 h, 100 µM [2]: -6% | inhibition [3]: < 25% | inhibition at 96 h, 100 µM [4]: -6%

CC(C)(C)OC(=O)/C=C/NC(=O)[C@@H](O)C(C)(C)CO
IC50 (Plasmodium falciparum [1]): > 100 µM | inhibition at 48 h, 100 µM [2]: 14% | inhibition [3]: < 25% | inhibition at 96 h, 100 µM [4]: -8%

CCOC(=O)/C=C/N1CCCCCCCC1=O
IC50 (Plasmodium falciparum [1]): 61 µM | Ratio IC50 (Plasmodium falciparum [5]): 1.4 | inhibition [3]: inactive

CCOC(=O)/C=C/N1CCCCCCC1=O
IC50 (Plasmodium falciparum [1]): 93 µM | Ratio IC50 (Plasmodium falciparum [5]): 1 | inhibition [3]: inactive

CC(C)(CO)[C@@H](O)C(=O)N/C=C/C(=O)OCc1ccccc1
IC50 (Plasmodium falciparum [1]): 13 µM | Ratio IC50 (Plasmodium falciparum [5]): >7.7 | selectivity ratio [6]: > 8 | inhibition at 48 h, 100 µM [2]: 19% | selectivity ratio [7]: > 8 | inhibition [3]: > 90% | inhibition at 96 h, 100 µM [4]: 5% | Drug metabolism [9]: Metabolite_Notdetected | IC50 [10]: 0.14 µM

CC(C)(C)OC(=O)/C=C\NC(=O)[C@H](O)C(C)(C)CO
IC50 (Plasmodium falciparum [1]): 39 µM | Ratio IC50 (Plasmodium falciparum [5]): 1 | inhibition at 48 h, 100 µM [2]: -14% | inhibition [3]: < 25% | inhibition at 96 h, 100 µM [4]: -9%

CC(C)(CO)[C@H](O)C(=O)N/C=C/C(=O)OCc1ccccc1
IC50 (Plasmodium falciparum [1]): > 100 µM | inhibition at 48 h, 100 µM [2]: 19% | inhibition [3]: < 25% | inhibition at 96 h, 100 µM [4]: -6%

CC(C)(CO)[C@@H](O)C(=O)N/C=C\C(=O)OCc1ccccc1
IC50 (Plasmodium falciparum [1]): 89 µM | Ratio IC50 (Plasmodium falciparum [5]): 0.9 | inhibition at 48 h, 100 µM [2]: 4% | inhibition [3]: < 25% | inhibition at 96 h, 100 µM [4]: 7%

CCOC(=O)/C(C)=C/NC(=O)[C@@H]1OC(C)(C)OCC1(C)C
IC50 (Plasmodium falciparum [1]): 93 µM | Ratio IC50 (Plasmodium falciparum [5]): 1 | inhibition [3]: inactive

CCOC(=O)/C=C\NC(=O)[C@H](O)C(C)(C)CO
IC50 (Plasmodium falciparum [1]): > 200 µM | inhibition at 48 h, 100 µM [2]: 1% | inhibition [3]: < 25% | inhibition at 96 h, 100 µM [4]: -6%

COC(=O)/C=C/NC(=O)[C@@H](O)C(C)(C)CO
IC50 (Plasmodium falciparum [1]): > 100 µM | inhibition at 48 h, 100 µM [2]: -18% | inhibition [3]: < 25% | inhibition at 96 h, 100 µM [4]: -2%

CCOC(=O)/C(C)=C/NC(=O)[C@H](O)C(C)(C)CO
IC50 (Plasmodium falciparum [1]): > 200 µM | inhibition [3]: Active | inhibition [8]: inactive

CC(C)(CO)[C@H](O)C(=O)N/C=C\C(=O)O
IC50 (Plasmodium falciparum [1]): > 100 µM | inhibition at 48 h, 100 µM [2]: -19% | inhibition [3]: < 25% | inhibition at 96 h, 100 µM [4]: -11%

CCOC(=O)/C=C/NC(=O)[C@@H](O)C(C)(C)CO
IC50 (Plasmodium falciparum [1]): > 100 µM | inhibition at 48 h, 100 µM [2]: -6% | inhibition [3]: < 25% | inhibition at 96 h, 100 µM [4]: -9%

COC(=O)/C=C\NC(=O)[C@@H](O)C(C)(C)CO
IC50 (Plasmodium falciparum [1]): > 100 µM | inhibition at 48 h, 100 µM [2]: -20% | inhibition [3]: < 25% | inhibition at 96 h, 100 µM [4]: -12%

CC(C)(CO)[C@H](O)C(=O)N/C=C\C(=O)OCc1ccccc1
IC50 (Plasmodium falciparum [1]): > 100 µM | inhibition at 48 h, 100 µM [2]: -2% | inhibition [3]: < 25% | inhibition at 96 h, 100 µM [4]: -7%

CCOC(=O)/C=C/NC(=O)[C@@H]1OC(C)(C)OCC1(C)C
IC50 (Plasmodium falciparum [1]): 144 µM | Ratio IC50 (Plasmodium falciparum [5]): 0.9 | inhibition [3]: inactive

CCOC(=O)/C=C/N1CCCCCC1=O
IC50 (Plasmodium falciparum [1]): 181 µM | Ratio IC50 (Plasmodium falciparum [5]): 0.9 | inhibition [3]: inactive

CCOC(=O)/C(C)=C/NC(=O)c1ccccc1
IC50 (Plasmodium falciparum [1]): 120 µM | Ratio IC50 (Plasmodium falciparum [5]): 1 | inhibition [3]: inactive

CC(C)(CO)[C@@H](O)C(=O)N/C=C\C(=O)O
IC50 (Plasmodium falciparum [1]): > 200 µM | inhibition [3]: < 25%

CC(C)(CO)[C@@H](O)C(=O)N/[13CH]=[13CH]/[13C](=O)O
Drug metabolism [11]: Metabolite_Detected

CC(C)(C)OC(=O)/C=C\NC(=O)[C@@H](O)C(C)(C)CO
IC50 (Plasmodium falciparum [1]): > 100 µM | inhibition at 48 h, 100 µM [2]: 26% | inhibition [3]: < 25% | inhibition at 96 h, 100 µM [4]: -11%

CC(C)(CO)[C@@H](O)C(=O)N/[13CH]=[13CH]/[13C](=O)OCc1ccccc1
Drug metabolism [11]: Metabolite_Notdetected

CCOC(=O)/C=C/NC(=O)c1ccccc1
IC50 (Plasmodium falciparum [1]): 158 µM | Ratio IC50 (Plasmodium falciparum [5]): 1 | inhibition [3]: inactive

CCOC(=O)/C=C/NC(=O)c1cccnc1
IC50 (Plasmodium falciparum [1]): > 200 µM | inhibition [3]: inactive

CCOC(=O)/C=C/NC(=O)[C@H](O)C(C)(C)CO
IC50 (Plasmodium falciparum [1]): 159 µM | Ratio IC50 (Plasmodium falciparum [5]): >1.3 | selectivity ratio [6]: > 0.6 | inhibition at 48 h, 100 µM [2]: 36% | selectivity ratio [7]: > 0.6 | inhibition [3]: > 90% | inhibition at 96 h, 100 µM [4]: -5% | inhibition [8]: Active

— ChEMBL document CHEMBL4138249, “Structure-activity analysis of CJ-15,801 analogues that interact with Plasmodium falciparum pantothenate kinase and inhibit parasite proliferation” (Eur J Med Chem, 2018)
